# E coli WT exp – growth inhibitors of wild-type E. coli, primary screen, strain BW25113, expanded library, OD600; OD600 absorbance; growth inhibition, % at 100 µM; 0.15% of 98,000 active;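 active = growth inhibition above about 50% at one test dose, limit read from the data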;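 also: growth measured after 20 h incubation at 37 °C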
# tolC growth inh – growth inhibitors of E. coli tolC mutant, primary screen, strain BW25113 ΔtolC::kan, 384-well; OD615; growth inhibition, % at 10 µM (by protocol); 2.2% of 65,000 active; AID 573, 2007;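 active = growth inhibition at or above a cutoff equal to the mean over every tested compound plus 3 SD, cut at about 60% in these data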;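 also: growth measured after 20 h incubation at 37 °C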
#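 Signal: optical density read at 615 nm; Assay system: E. coli ΔtolC::kan strain BW25113; Times: 20 h incubation with compound, 37 °C; Dosing: 10 µM final, single dose.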
# PLAP activator – PLAP enzyme activators, biochemical, luminescence, HTS; purified PLAP enzyme, luminescent substrate read-out; hits give high values; 1.2% of 96,000 active; Alkaline phosphatase, placental type (Homo sapiens), P05187; activation fold at 20 µM; in the data active = activation fold above about 2
# Target sequence (P05187 whole entry, looked up): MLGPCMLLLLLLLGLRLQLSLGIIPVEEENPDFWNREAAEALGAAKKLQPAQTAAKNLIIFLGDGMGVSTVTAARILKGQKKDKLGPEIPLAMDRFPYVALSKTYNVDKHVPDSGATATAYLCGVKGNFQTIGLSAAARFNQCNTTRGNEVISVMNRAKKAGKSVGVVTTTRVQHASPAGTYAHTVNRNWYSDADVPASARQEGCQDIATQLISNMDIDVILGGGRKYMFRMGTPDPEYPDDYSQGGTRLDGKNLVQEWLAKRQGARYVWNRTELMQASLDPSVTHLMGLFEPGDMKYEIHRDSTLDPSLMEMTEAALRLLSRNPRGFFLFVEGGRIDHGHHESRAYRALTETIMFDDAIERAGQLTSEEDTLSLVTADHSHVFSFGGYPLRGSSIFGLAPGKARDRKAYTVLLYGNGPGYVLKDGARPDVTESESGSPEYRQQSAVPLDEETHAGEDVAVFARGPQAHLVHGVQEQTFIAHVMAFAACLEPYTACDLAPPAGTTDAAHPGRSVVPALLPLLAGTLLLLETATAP
# PostGolgi ctrl – growth inhibition of yeast control strain, primary screen, counter-screen for post-Golgi transport modulator project; efflux-deficient yeast background strain, growth absorbance A615, 16 h; inhibition, % at 10 µM; 5% of 98,000 active; AID 738, 2007
# PostGolgi yeast – phenotypic screen on post-Golgi transport, primary screen. post-Golgi transport phenotypic cell assay. inhibition, % at 10 µM. 0.9% of 98,000 active. AID 739, 2007;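 also: yeast cells grown in 1536-well plates; yeast grown about 18 h at 30C before absorbance read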
# Active calls of the source: *; / = no result given. Shown are actives, neighbours in structure and some others; about 7.2% of the full set was active somewhere. Rule as the data show it, unless noted: active = inhibition above about 30%; inactive = the rest.
SMILES,E coli WT exp,tolC growth inh,PLAP activator,PostGolgi ctrl,PostGolgi yeast
NC(=O)c1c(NC(=O)CN2C(=O)CCC2=O)sc2c1CCCCC2,-4,-18,1.1,-9,32*
O=P(OC1CCCCC1)(OC1CCCCC1)C(O)c1ccc(Cl)cc1Cl (centres undefined),-5,/,1.1,9,-4
CCCOc1ccc(C2c3c(oc4ccccc4c3=O)C(=O)N2CCCN2CCOCC2)cc1 (centres undefined),-2,5,1.6,8,10
COCCNC(=O)CSc1nc2ccccc2c2nc(C)nn12,-2,-3,1,6,-11
Cc1ccccc1-c1nn2c(-c3ccccc3)nnc2s1,2,19,0.9,41*,5
O=c1c2[nH]c3ccccc3c2ncn1CCCn1ccnc1,8,-19,0.9,6,2
Cn1c(SCC(=O)N2c3ccccc3Sc3ccc(Cl)cc32)nnc1-c1ccco1,-7,65*,/,60*,53*
CCOc1ccccc1N1CCN(Cc2ccco2)CC1,-4,/,1.8,3,-8
CCn1nccc1C(=O)Nc1ccc(Cl)cc1Cl,9,0,1.1,32*,9
CC1CCCCN1C(=O)CSc1nc(N)cc(=O)[nH]1 (centres undefined),1,/,1,30*,3
O=S(=O)(Nc1ccc(S(=O)(=O)Nc2cccc3ccccc23)cc1)c1ccccc1,6,/,1.3,-7,-6
Cc1ccc(CSc2nc3c(c(SCC(=O)O)n2)CCCC3)cc1,-2,/,1.3,9,17
CN1CCN(c2c(F)cc3c(=O)c(C(=O)O)cn4c3c2SCC4)CC1,100*,100*,/,5,3
CCCC(=O)Nc1nc2ccc(OCC)cc2s1,8,-15,0.9,6,-20
Cc1nn2c(-c3ccncc3)nnc2c2ccccc12,2,42,1,64*,11
O=C(c1ccc2c(c1)OCCCO2)c1cccs1,1,4,0.8,5,0
CCC1(C)Cc2ccccc2-c2nc(NCCO)n(-c3ccc(C)cc3)c(=O)c21 (centres undefined),-13,/,1.6,35*,1
COc1cccc(-c2nc(N3CCC(C)CC3)c3ccccc3n2)c1O,-8,13,1,72*,0
O=C(Cn1c(=O)n(CCCC(=O)NC2CCCC2)c(=O)c2ccccc21)NCCC1=CCCCC1,-11,-5,1,0,-6
CC(O)CNc1nc2ccccc2n1CC(=O)NCCc1ccc(Cl)cc1 (centres undefined),1,/,1.5,-9,-7
N#CCSc1nc2ccccc2c(=O)n1CCC(=O)NC1CCCCC1,-2,-1,1,35*,-6
O=C(CCn1c(=O)c2ccccc2n(CC(=O)NC2CCCC2)c1=O)NCc1ccco1,2,/,1,8,5
CN(C)S(=O)(=O)c1ccc(-c2csnn2)s1,-2,/,0.8,15,14
c1ccc2c(c1)OCC(c1csc3ncnc(N4CCCC4)c13)O2 (centres undefined),10,/,1.9,20,20
CCOC(=O)CCCNC(=O)COC(=O)c1ccc(O)cc1,-1,/,1.1,8,-1
SMILES,E coli WT exp,tolC growth inh,PLAP activator,PostGolgi ctrl,PostGolgi yeast
CCOC(=O)/C=C/S(=O)(=O)c1ccc(NC(C)=O)cc1,9,-13,0.8,0,4
CCCn1nnnc1NC(=O)c1ccc(C)cc1Cl,6,/,0.9,5,6
Cn1c(CSc2nnc(SCc3ccccc3)s2)nc2ccccc21,-21,84*,0.7,0,-1
Cc1cc(NS(=O)(=O)c2ccccc2)cc(Cl)c1O,10,16,0.9,12,1
CC1=CC(C)(C)N(C(=O)c2ccc(F)cc2)c2cc3c(cc21)OCO3,-3,87*,1.2,29,8
COc1ccc(O)c(-c2[nH]ncc2C(=O)c2ccccc2C)c1,-1,3,/,7,20
CC(C)Cn1c(SCC(=O)NCc2ccc(Cl)cc2)nnc1-c1cccc(S(=O)(=O)N2CCOCC2)c1,-10,/,1.5,4,2
COC(=O)c1[nH]c2ccc(Br)cc2c1NC(=O)CN1CCCc2ccccc21,-9,/,1,69*,0
Clc1ccc2c(c1)C(c1cccs1)=NNC(c1cccnc1)=N2,7,/,0.9,-5,22
Nc1nc2n(n1)C(c1cccc(Br)c1)CC(c1ccccc1)N2 (centres undefined),4,-7,1,11,2
COCCn1c(SCc2csc(-c3ccccc3)n2)nc2ccccc21,-27,57,/,30*,-1
CN1C(=O)S/C(=C/c2cccnc2)C1=O,-2,/,1.4,21,11
O=S(=O)(c1ccc2c(c1)OCCO2)N(Cc1ccc(F)cc1)Cc1nnc(-c2cccs2)o1,-11,33,1.1,35*,-4
COc1cc(-c2nn3c(-c4ccccc4)nnc3s2)cc(OC)c1OC,-11,-8,1.1,33*,-4
CCC1CCCCN1C(=O)Cn1c(C(=O)OC)cc2ccsc21 (centres undefined),0,12,1.1,16,-8
COc1ccc(/C=C/C(=O)Nc2sc3c(c2C(=O)NCc2cccnc2)CCCC3)cc1,-4,/,1.4,52*,19
CCN1C(=O)CC(N2CCC(C(=O)OC)CC2)C1=O (centres undefined),-3,-22,0.9,32*,4
COc1ccc(C)cc1NS(=O)(=O)c1cc(C)ccc1C,-6,/,0.9,23,-2
CCOc1ccccc1C1C(C(=O)Nc2ccccc2OC)=C(C)Nc2nnnn21 (centres undefined),-5,3,0.9,11,2
CC1CCc2sc3nc(NCc4ccco4)n4ncnc4c3c2C1 (centres undefined),-4,36,1.4,63*,-12
CCOC(=O)Cc1csc(NC(=O)c2c(O)c3ccccc3n(CC(C)C)c2=O)n1,4,/,1.6,32*,2
COc1cccc(OC)c1-c1nn2c(-c3ccccc3Cl)nnc2s1,-1,20,1.2,38*,-3
CC1CCN(S(=O)(=O)c2ccc(NC(=O)Cc3cccs3)cc2)CC1,-7,/,0.6,29,-1
Cc1nn(-c2nc3ccccc3[nH]2)c(N)c1-c1ccccc1,/,76*,/,/,/
CCn1c(SCC(=O)NCCc2ccccc2)nnc1-c1cccs1,0,-16,0.9,9,8
CN(c1ccccc1)c1nc(-n2ccnc2)nc(-n2ccnc2)n1,8,23,1,55*,48*
CCO/N=C(/c1nonc1N)N1CCN(c2ccc([N+](=O)[O-])cc2)CC1,-8,/,0.8,4,15
CCC(C)NS(=O)(=O)c1ccc(NS(C)(=O)=O)cc1 (centres undefined),4,-11,1,19,48*
